In article PMC10694825 (The journal of physical chemistry. B, 2023):
Changes are numbered by the printed parent chain. Where two headings read alike, the source gives them in different places.

Columns and labels:
PTP1B [1] = target: T1, PTP1B (Homo sapiens, UniProt P18031); settings: cited from earlier work; for selectivity: inhibits PTP1B more potently than TCPTP (fold): PTP1B over TCPTP
T1 sequence (P18031 1-321): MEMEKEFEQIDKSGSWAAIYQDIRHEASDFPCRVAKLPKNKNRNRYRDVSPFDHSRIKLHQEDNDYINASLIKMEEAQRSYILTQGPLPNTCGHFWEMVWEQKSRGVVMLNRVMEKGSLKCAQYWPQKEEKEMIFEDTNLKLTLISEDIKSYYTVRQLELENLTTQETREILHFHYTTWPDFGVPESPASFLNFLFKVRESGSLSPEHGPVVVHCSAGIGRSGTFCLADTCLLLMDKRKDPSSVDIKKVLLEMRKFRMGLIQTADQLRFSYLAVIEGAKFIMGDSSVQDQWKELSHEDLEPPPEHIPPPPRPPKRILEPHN

TCPTP K280M = target: T2, TCPTP K280M (Homo sapiens, UniProt P17706, K280M); experiment: pNPP enzyme kinetics, K280M variant; assay type: biochemical; settings: TCPTP K280M vs wild type
T2 sequence (P17706 1-317 K280M): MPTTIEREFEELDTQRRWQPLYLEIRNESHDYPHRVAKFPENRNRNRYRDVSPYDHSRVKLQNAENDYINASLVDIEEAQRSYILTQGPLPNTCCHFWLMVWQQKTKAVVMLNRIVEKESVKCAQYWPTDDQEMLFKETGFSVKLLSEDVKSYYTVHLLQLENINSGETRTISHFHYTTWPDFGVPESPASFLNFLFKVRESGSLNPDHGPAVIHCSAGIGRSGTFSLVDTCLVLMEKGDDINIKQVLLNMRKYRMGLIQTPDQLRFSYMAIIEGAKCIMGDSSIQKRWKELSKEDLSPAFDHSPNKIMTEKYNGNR
In short: (§1)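 Catalytic-domain constructs (PTP1B 1–351, TCPTP 1–317), with mutations made by Gibson assembly, expressed in E. coli BL21(DE3) and purified by Ni-affinity then anion exchange. Enzyme at 50 nM with 50 μg/mL BSA and test compound (0.5–500 μM) in 50 mM HEPES pH 7.3 with 10% DMSO, preincubated 1 h at 22 °C. Started with 20 mM pNPP; A405 read every 30 s for 8 min. IC50 from a Hill fit of initial rates.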

TCPTP L158F = target: T3, TCPTP L158F (Homo sapiens, UniProt P17706, L158F); experiment: pNPP enzyme kinetics, L158F variant; assay type: biochemical; settings: TCPTP L158F vs wild type
T3 sequence (P17706 1-317 L158F): T2 sequence (P17706 1-317 K280M) with L158F, M280K

PTP1B L158F = target: T4, PTP1B L158F (Homo sapiens, UniProt P18031, L158F); experiment: pNPP enzyme kinetics, L158F variant; assay type: biochemical; settings: PTP1B L158F vs wild type
T4 sequence (P18031 1-321 L158F): T1 sequence (P18031 1-321) with L158F

PTP1B M282K = target: T5, PTP1B M282K (Homo sapiens, UniProt P18031, M282K); experiment: pNPP enzyme kinetics, M282K variant; assay type: biochemical; settings: PTP1B M282K vs wild type
T5 sequence (P18031 1-321 M282K): T1 sequence (P18031 1-321) with M282K
In short: as §1

TCPTP R288Q = target: T6, TCPTP R288Q (Homo sapiens, UniProt P17706, R288Q); experiment: pNPP enzyme kinetics, R288Q variant; assay type: biochemical; settings: TCPTP R288Q vs wild type
T6 sequence (P17706 1-317 R288Q): T2 sequence (P17706 1-317 K280M) with M280K, R288Q
In short: as §1

PTP1B [2] = target: T1, PTP1B; experiment: pNPP enzyme kinetics, inhibition by amorphadiene; assay type: biochemical; settings: this study
In short: (§2)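 Truncated enzymes (PTP1B 1–351, TCPTP 1–317) expressed in E. coli BL21(DE3), purified by Ni-affinity and anion-exchange. Reactions held 50 nM enzyme, 50 μg/mL BSA and terpenoid at 0.5–500 μM in 50 mM HEPES pH 7.3 with 10% DMSO for 1 h at 22 °C. 20 mM pNPP started the reaction; A405 read every 30 s over 8 min. Initial rates came from a standard curve, and IC50 from a Hill-equation fit. Selectivity was taken as the TCPTP/PTP1B IC50 ratio.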

TCPTP [3] = target: T7, TCPTP (Homo sapiens, UniProt P17706); settings: read-out: IC50 for TCPTP; previously reported; cited from earlier work
T7 sequence (P17706 1-317): T2 sequence (P17706 1-317 K280M) with M280K

TCPTP [4] = target: T7, TCPTP; experiment: pNPP enzyme kinetics, inhibition by amorphadiene; assay type: biochemical; settings: read-out: IC50 for TCPTP; wild type, pNPP substrate, this study
In short: as §2

PTP1B Q290R = target: T8, PTP1B Q290R (Homo sapiens, UniProt P18031, Q290R); experiment: pNPP enzyme kinetics, Q290R variant; assay type: biochemical; settings: PTP1B Q290R vs wild type
T8 sequence (P18031 1-321 Q290R): T1 sequence (P18031 1-321) with Q290R
In short: as §1

PTP1B [5] = target: T1, PTP1B; settings: MD simulation, cited from earlier work

CC(C)=CCC=C(C)C1CC=C(C)CC1 (stereo not drawn) [AB, α-bisabolene]
selectivity: inhibits PTP1B more potently than TCPTP (fold) (PTP1B [1]): 5–8 ×

C=C(C)[C@@H]1CC[C@@H](C)[C@@H]2CCC(C)=C[C@@H]21 [AD, amorphadiene]
effect of mutation on IC50 (TCPTP K280M): no effect on the IC50
selectivity: inhibits PTP1B more potently than TCPTP (fold) (PTP1B [1]): 5–8 ×
IC50 ratio (TCPTP/PTP1B), metric for selectivity (PTP1B [1]; previously reported): 6.6 ± 1.8
IC50 (PTP1B [1]; read-out: IC50 for PTP1B, previously reported): 53 ± 8 µM
IC50 of L158F mutant compared with wild type (TCPTP L158F): indistinguishable between wild-type and mutant enzymes
IC50 of L158F mutant compared with wild type (PTP1B L158F): indistinguishable between wild-type and mutant enzymes
effect of mutation on potency (IC50) (PTP1B M282K): reduced potency
effect of mutation on IC50 (TCPTP R288Q): no effect on the IC50
IC50 (PTP1B [2]; read-out: IC50 for PTP1B, wild type, pNPP substrate): 7.7 ± 2.4 µM
IC50 ratio (TCPTP/PTP1B), metric for selectivity (PTP1B [2]): 3.5 ± 1.8
IC50 (TCPTP [3]): 349 ± 77 µM
IC50 (TCPTP [4]): 27 ± 11.2 µM
effect of mutation on potency (IC50) (PTP1B Q290R): reduced potency
occupancy of the β site (loc4), observed trajectories (PTP1B [5]; PTP1B with disordered α7 helix): 0%
occupancy of the β site (loc4), observed trajectories (PTP1B [5]; PTP1B with truncated α7 helix): 88%
